Measurements taken from ChEMBL document CHEMBL1142375, “Fluorescent 7-diethylaminocoumarin pyrrolobenzodiazepine conjugates: synthesis, DNA interaction, cytotoxicity and differential cellular localization” (Bioorg Med Chem Lett, 2008).
Active and inactive are the calls of the source. The rule behind the calls is not given here.

How the values were obtained:
OVCAR-5 [1] = assay: Cytotoxicity against human OVCAR5 cells after 96 hrs by Alamar blue method; format: functional, cell-based; settings: OVCAR-5, 96 h
How it was run: (§1)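 Cells were exposed to compound continuously for 96 h, and viability was read by Alamar blue. The IC50 is the mean with standard deviation of three independent experiments.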

LOX IMVI [2] = assay: Cytotoxicity against human LOXIMVI cells after 96 hrs by Alamar blue method; format: functional, cell-based; how it was run: as §1
DNA [3] = assay: Binding affinity to calf thymus DNA assessed as thermal denaturation temperature at 20 uM after 4 hrs; format: nucleic-acid assay; settings: Bos taurus
DNA [4] = assay: Binding affinity to calf thymus DNA assessed as thermal denaturation temperature at 20 uM after 18 hrs; format: nucleic-acid assay; settings: Bos taurus
DNA [5] = assay: Binding affinity to calf thymus DNA assessed as thermal denaturation temperature at 20 uM after 72 hrs; format: nucleic-acid assay; settings: Bos taurus
LOX IMVI [6] = assay: Cytotoxicity against human LOXIMVI cells after 24 hrs by Alamar blue method; format: functional, cell-based
LOX IMVI [7] = assay: Cytotoxicity against human LOXIMVI cells at 1 uM after 96 hrs by Alamar blue method; format: functional, cell-based
OVCAR-5 [8] = assay: Cytotoxicity against human OVCAR5 cells at 1 uM after 96 hrs by Alamar blue method; format: functional, cell-based

| Compound | IC50 (OVCAR-5 [1]) [µM] | IC50 (LOX IMVI [2]) [µM] | ΔTm (DNA [3]) [°C] | ΔTm (DNA [4]) [°C] | ΔTm (DNA [5]) [°C] | IC50 (LOX IMVI [6]) [µM] | Activity (LOX IMVI [7]) | Activity (OVCAR-5 [8]) |
| --- | --- | --- | --- | --- | --- | --- | --- | --- |
| CCN(CC)c1ccc2cc(C(=O)NCCCCCCCCOc3cc4c(cc3OC)C(=O)N3CCC[C@H]3C=N4)c(=O)oc2c1 | 7.8 | 4.5 | 1.4 | 2 | 2.9 |  |  |  |
| CCOC(=O)c1cc2ccc(N(CC)CC)cc2oc1=O | > 10 | > 10 | 0.2 | 0.2 | 0.2 |  |  |  |
| CCN(CC)c1ccc2cc(C(=O)NCCCCNC(=O)CCOc3cc4c(cc3OC)C(=O)N3CCC[C@H]3C=N4)c(=O)oc2c1 | > 10 | > 10 | 0.7 | 0.9 | 1 |  |  |  |
| CCN(CC)c1ccc2cc(C(=O)NCCCOc3cc4c(cc3OC)C(=O)N3CCC[C@H]3C=N4)c(=O)oc2c1 | 3.2 | 1.4 | 3.4 | 3.6 | 3.9 | 1.5 |  |  |
| COc1cc2c(cc1O)N=C[C@@H]1CCCN1C2=O |  |  | 0.5 | 0.7 | 0.8 |  |  |  |
| COc1cc2c(cc1C)N=C[C@@H]1CCCN1C2=O |  |  |  |  |  |  | inactive | inactive |
